Results published in ChEMBL document CHEMBL1149336, “Fumarranol, a rearranged fumagillin analogue that inhibits angiogenesis in vivo” (J Med Chem, 2006).
Active and inactive are the calls of the source. The calls are words filed in the database; no cut-off is given here.

Key:
Mus musculus [1] = assay: Ulceration in mouse at 30 mg/kg; assay type: functional, organism-based; parameters: dose 30 mg/kg
Mus musculus [2] = assay: Inhibition of VEGF and FGF-stimulated angiogenesis in mouse at 30 mg/kg by Matrigel plug assay; assay type: functional, organism-based; parameters: dose 30 mg/kg
In short: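 Mice received subcutaneous matrigel containing VEGF and basic FGF, with the agent dosed at 30 mg/kg/day. After 10 days, vessel ingrowth into the plug was judged by the plug's red colour and by MAS-trichrome staining of matrigel slices to visualize blood vessels.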

AEC [3] = assay: Antiproliferative activity against BAEC; conditions: Bos taurus
[4] = target: Methionine aminopeptidase 2 (Homo sapiens) (UniProt P50579); assay: Inhibition of human MetAP2 at 100 uM
AEC [5] = assay: Antiproliferative activity against BAEC at 100 uM; assay type: functional, cell-based; conditions: Bos taurus
Mus musculus [6] = assay: Inhibition of VEGF and FGF-stimulated angiogenesis in mouse at 90 mg/kg by Matrigel plug assay; assay type: functional, organism-based; parameters: dose 90 mg/kg
In short: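 Matrigel with VEGF and basic FGF injected subcutaneously into mice and left 10 days while new vessels grew in. Compound given at 90 mg/kg/day. Vessel ingrowth was judged by the red colour of the plug and by MAS-trichrome staining of plug slices.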

Mus musculus [7] = assay: Ulceration in mouse at 90 mg/kg; assay type: functional, organism-based; parameters: dose 90 mg/kg
In short: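 Mice in the VEGF/bFGF matrigel-plug study were dosed at 90 mg/kg/day and their skin was inspected for ulceration.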

Methionine aminopeptidase 2 (Homo sapiens), sequence (P50579 2-478 limits assumed): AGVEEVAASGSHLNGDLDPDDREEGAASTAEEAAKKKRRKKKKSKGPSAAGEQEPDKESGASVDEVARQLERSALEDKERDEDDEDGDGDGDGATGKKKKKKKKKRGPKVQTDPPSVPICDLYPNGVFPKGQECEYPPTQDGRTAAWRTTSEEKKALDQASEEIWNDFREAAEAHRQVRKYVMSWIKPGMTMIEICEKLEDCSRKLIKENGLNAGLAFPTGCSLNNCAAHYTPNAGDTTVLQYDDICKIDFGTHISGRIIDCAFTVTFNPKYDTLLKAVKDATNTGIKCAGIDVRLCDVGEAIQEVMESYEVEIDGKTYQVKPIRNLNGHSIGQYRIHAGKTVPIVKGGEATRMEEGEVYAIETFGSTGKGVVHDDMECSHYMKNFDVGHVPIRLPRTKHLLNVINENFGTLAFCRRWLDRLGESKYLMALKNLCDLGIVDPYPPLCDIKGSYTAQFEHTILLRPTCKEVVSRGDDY

Row | SMILES | IC50 (AEC [3]) [nM] | Activity [4] | Activity (AEC [5]) | other results
1 | CO[C@@H]1[C@H](OC(=O)NC(=O)CCl)CC[C@]2(CO2)[C@H]1[C@@]1(C)O[C@@H]1CC=C(C)C [O-CHLOROACETYLCARBAMOYLFUMAGILLOL] | 0.037 |  |  | Activity (Mus musculus [1]): Active; Activity (Mus musculus [2]): Active
2 | CO[C@]12C(=O)CC[C@@]1(C=O)C2[C@@]1(C)O[C@@H]1CC=C(C)C (stereo not given in full) | 370 |  |  | 
3 | CO[C@]12C(=O)CC[C@@]1(CO)[C@H]2/C(C)=C/CC=C(C)C | 1780 |  |  | 
4 | CO[C@]12C(=O)/C(=C/c3ccco3)C[C@@]1(CO)C2[C@@]1(C)O[C@@H]1CC=C(C)C (stereo not given in full) |  | inactive | inactive | 
5 | CO[C@@H]1C(=O)CC[C@](O)(C=O)[C@H]1[C@@]1(C)O[C@@H]1CC=C(C)C [FUMAGALONE] | 52 |  |  | 
6 | CO[C@@]12C([C@@]3(C)O[C@@H]3CC=C(C)C)[C@]1(CO)CC[C@H]2O (stereo not given in full) |  | inactive | inactive | 
7 | COC[C@@]12CCC(=O)[C@]1(OC)C2[C@@]1(C)O[C@@H]1CC=C(C)C (stereo not given in full) |  | inactive | inactive | 
8 | CCOC(=O)CCCC/C=C/C[C@H]1O[C@]1(C)C1[C@]2(CO)CCC(=O)[C@]12OC (stereo not given in full) |  | inactive | inactive | 
9 | CO[C@]12C(=O)CC[C@@]1(CO)C2[C@@]1(C)O[C@@H]1CC=C(C)C (stereo not given in full) [FUMARRANOL] | 34 |  |  | Activity (Mus musculus [6]): Active; Activity (Mus musculus [7]): inactive
10 | CO[C@]12C(=O)CC[C@@]1(CO)C2C(C)CCC=C(C)C (stereo not given in full) | 4000 |  |  | 
11 | CO[C@]12C(=O)CC[C@@]1(CN1C(=O)c3ccccc3C1=O)C2[C@@]1(C)O[C@@H]1CC=C(C)C (stereo not given in full) |  | inactive | inactive | 
